# Screens deposited in PubChem by Broad Institute.
# Sampled rows, rich in hits. Any-hit rate of the full collection: about 2.9%.
# SIRT5 block: inhibitors of human sirtuin-5 desuccinylase | inhibition, % at 15 µM | hit rate 1.1% among 330,000 | Purified SirT5, succinyl-peptide AMC, trypsin-coupled fluorescence; in the data active = inhibition above about 15%; inconclusive = no clear call, values can overlap the other calls
# DENV2 CPE rescue: inhibitors of DENV2 cytopathic effect. DENV2-infected cells, cytopathic effect rescue, plate reader. CPE inhibition, % at 9.99 µM. hit rate 1.7% among 350,000; in the data active = CPE inhibition above about 20%, passing the limit was not always enough; inconclusive = no clear call, values can overlap the other calls; tested in BHK-21 cells;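 also: 0% = median of neutral control wells and 100% = median of positive control wells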
# ERAP1 inh: inhibitors of human ERAP1 aminopeptidase | Q9NZ08 | recombinant ERAP1, Leu-AMC fluorescence, 60 min | inhibition, % at 10.7 µM | hit rate 0.15% among 340,000;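 active = mean replicate inhibition of at least 30%, or all replicates individually reaching that 30% level; inactive = mean below 30% and not every replicate reaching it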;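 also: 0% = neutral control wells and 100% = L-leucinethiol positive control wells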
# CAL PDZ FP-1: inhibitors of human CAL PDZ peptide binding | Q9HD26 | purified CAL PDZ, TMR-peptide fluorescence polarization, 1 h | inhibition, % at 24.9 µM | hit rate 0.92% among 300,000;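 active = mean inhibition of at least 30% with at least half of replicates also reaching 30%; inconclusive = no clear call, values can overlap the other calls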;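 also: 0% = DMSO neutral control and 100% = excess unlabeled competitor peptide PRC23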
# S100A4 inh HTS: inhibitors of human S100A4 binding to myosin IIA peptide. P26447. S100A4/TAMRA-MyoIIA peptide fluorescence polarization. hit rate 0.14% among 360,000. inhibition, % at 10.7 µM;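 active = mean inhibition of at least 70% across replicates, with every replicate also reaching that level; inconclusive = mean inhibition reaches 70% but some replicates fall short; inactive = mean inhibition below 70%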
#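 Test system – S100A4 monomer (human) · Compound – single-point compound testing · Schedule – 5 min incubation before reading · Probe or stimulus – TAMRA-labelled myosin IIA heavy-chain peptide probe, 5 nM · Benchmarks – neutral control DMSO, positive control TFP · Medium – Calcium-containing HEPES buffer, pH 7.2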
# CAL PDZ FP-2: blocks peptide binding to human CAL PDZ domain. Q9HD26. hit rate 0.02% among 330,000. AID 504414. purified CAL PDZ, TMR-peptide fluorescence polarization, 1 h. inhibition, % at 20 µM;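 active = highest replicate inhibition of at least 40%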;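 also: plate controls were DMSO neutral control wells for no effect and unlabeled competitor peptide control wells for full effect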
#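 Control set: unlabelled peptide and DMSO controls / Material: purified CerCALP PDZ construct / Timing: 1 h incubation at room temperature before polarization reading / Doses: 20 µM, one dose / Detection: fluorescence polarization (mP)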
# Starred values were filed as active, the others as inactive; ? = inconclusive; nt = no result shown.
SMILES,SIRT5 block,DENV2 CPE rescue,ERAP1 inh,CAL PDZ FP-1,S100A4 inh HTS,CAL PDZ FP-2
COc1ccc2c3c(n(C)c2c1)[C@@H](CO)N(C(=O)c1cccnc1)CC31CCN(S(C)(=O)=O)CC1,nt,-9,nt,nt,nt,nt
COc1cccc(C#Cc2ccc([C@@H]3[C@H](CO)N4C(=O)CN(C(=O)c5ccncc5)C[C@@H]34)cc2)c1,3,3,-1,nt,-4,nt
C[C@H](CO)N1C[C@H](C)[C@H](CN(C)CC2CC2)OCc2cnnn2CCCC1=O,1,18,1,nt,3,nt
CCN1CCc2c(sc(NC(=O)c3ccc(S(=O)(=O)N(C)CC4CCCO4)cc3)c2C(N)=O)C1 (centres undefined),24*,-2,7,-3,2,-3
O=C(N[C@H]1CC[C@H](CCNC(=O)C2CCCC2)O[C@@H]1CO)c1ccncc1,-1,25*,-1,nt,-2,nt
C[C@@H](O)C#Cc1ccc2c(c1)O[C@H](CN(C)C(=O)C1CC1)[C@@H](C)CN([C@@H](C)CO)S2(=O)=O,4,-4,2,nt,?,nt
C=CCNC(=O)CN1CCC(c2nc3cc(C)c(C)cc3[nH]2)CC1,18*,-1,0,-6,2,-2
CC[n+]1c(-c2ccccc2)csc1Nc1c(C)n(C)n(-c2ccccc2)c1=O,21*,-2,14,-1,-21,-1
Cc1ccc(S(=O)(=O)NC(=O)C2(C)CCN2C(=O)Cc2cccs2)cc1 (centres undefined),nt,49*,-3,nt,-4,nt
CN(C)C(=O)c1cccc(-c2ccc3c(c2)[C@H]2[C@H](CCN2C(=O)c2cccnc2)[C@@H](CO)N3)c1,nt,31*,nt,nt,nt,nt
O=C(NC1CCCc2c1cnn2-c1ccccc1F)c1ccncc1 (centres undefined),-4,25*,-10,nt,-1,nt
C[C@@H]1CN([C@@H](C)CO)C(=O)Cc2cc(NS(C)(=O)=O)ccc2O[C@H]1CN(C)Cc1ccc(Oc2ccccc2)cc1,1,30*,-1,nt,20,nt
CCOc1ccccc1-n1nnnc1SCC(=O)NC(=O)Cc1ccccc1,-4,6,33*,2,-3,-2
CC#CC[N+](C)(C)CC(=O)c1ccccc1,-2,4,5,-11,-44,-3
N#C[C@@H]1[C@H](c2ccc(C#CC3CCCC3)cc2)[C@@H](CO)N1S(=O)(=O)c1ccccc1,-4,50*,4,nt,-4,nt
CCC(=O)n1nc(-c2ccc(OC)cc2)nc1NCc1cccs1,-3,nt,7,-3,-14,-2
O=C(O)c1cc2c(cc1Cl)N1CCCCCC1=NS2(=O)=O,5,7,-3,51*,-2,1
O=C(C[C@H]1CC[C@@H](NS(=O)(=O)c2cccc(F)c2)[C@H](CO)O1)NCc1ccc2c(c1)OCO2,3,-4,1,nt,8,nt
O=C(Nc1cccnc1)c1ccc(CSc2ccccc2)cc1,0,-3,1,-2,-8,-3
CN(C)CCCNC(=O)C[C@@H]1C=C[C@@H](NC(=O)c2ccccc2F)[C@H](CO)O1,0,-4,6,nt,16,nt
C[C@@H]1CN([C@@H](C)CO)C(=O)c2cc(NC(=O)Nc3ccccc3)ccc2O[C@@H]1CN(C)Cc1ccc(Oc2ccccc2)cc1,17*,-13,2,nt,1,nt
Clc1ccc(SCc2cn3ccccc3n2)cc1,58*,2,1,0,3,-1
COc1ccc(C2(c3ccc(OC)cc3)NC(=O)N(CC(=O)Nc3ccc(OC)c(OC)c3)C2=O)cc1,-1,-1,-2,51*,2,-1
CN1C(=O)c2cc(NC(=O)c3cccc(F)c3)ccc2OC[C@H]2O[C@@H](CC(=O)NC3CCC3)CC[C@H]21,nt,-4,nt,nt,nt,nt
C[C@@H]1CN([C@H](C)CO)C(=O)c2cccc(N(C)C)c2O[C@@H]1CN(C)C(=O)NC1CCCCC1,27*,-5,1,nt,-12,nt
C[C@@H]1CN([C@@H](C)CO)S(=O)(=O)c2ccc(C#CC3CC3)cc2O[C@@H]1CN(C)CC1CC1,2,12,1,nt,2,nt
Cc1ccc(S(=O)(=O)Nc2ccc3c(c2)CC(=O)N([C@H](C)CO)C[C@H](C)[C@@H](CN(C)C(=O)Nc2ccc(C(F)(F)F)cc2)O3)cc1,8,20,-2,nt,2,nt
